The test system of one data set is Pseudomonas aeruginosa. As to the kind of experiment: Antimicrobial activity against Pseudomonas aeruginosa ATCC 27853 after 18 to 24 hrs by macrodilution method. The data set is classed as functional.
The subject of data set [1] is Escherichia coli. Put plainly: Inhibition of Escherichia coli MurE assessed as residual activity at 200 uM after 30 mins by HPLC analysis. An outline of the steps:
(§1)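 Radioactivity-based ligase assay with Tween-20 detergent present to prevent aggregate-driven inhibition; residual enzyme activity measured with compound at a single fixed concentration of 200 μM or 500 μM.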

In data set [2] the test system is Staphylococcus aureus. As to the kind of experiment: Antimicrobial activity against methicillin-resistant Staphylococcus aureus ATCC 43300 after 18 to 24 hrs by macrodilution method. The format is functional.
The subject of data set [3] is Escherichia coli. Put plainly: Antimicrobial activity against Escherichia coli ATCC 25922 after 18 to 24 hrs by macrodilution method. The data set is classed as functional.
Data set [4] in a line: Inhibition of Escherichia coli MurD after 30 mins by HPLC analysis. An outline of the steps: (§2)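 Radioactivity-based ligase assay on E. coli or S. aureus MurD or MurE, run with Tween-20 detergent present to prevent nonspecific inhibition by compound aggregates; IC50 values reported.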
The next data set concerns Enterococcus faecalis. As to the kind of experiment: Antimicrobial activity against Enterococcus faecalis ATCC 29212 after 18 to 24 hrs by macrodilution method. The format is functional.
Data set [5] in a line: Inhibition of Escherichia coli MurE after 30 mins by HPLC analysis. An outline of the steps:
as §2

In data set [6] the test system is Staphylococcus aureus. As to the kind of experiment: Antimicrobial activity against Staphylococcus aureus ATCC 29213 after 18 to 24 hrs by macrodilution method. The data set is classed as functional.
A short description of data set [7]: Inhibition of Staphylococcus aureus MurD after 30 mins by HPLC analysis. An outline of the steps:
as §2

The nature of data set [8]: Inhibition of Staphylococcus aureus MurE after 30 mins by HPLC analysis. Summed up: as §2
For data set [9], the system named is Staphylococcus aureus. As to the kind of experiment: Inhibition of Staphylococcus aureus MurE at 200 uM after 30 mins by HPLC analysis. Summed up:
as §1

Another data set has as its system HepG2. As to the kind of experiment: Cytotoxicity against human HepG2 cells up to 200 uM after 24 hrs by MTT assay. The data set is classed as cell-based. The following applies: hepg2, 24 h. On the technique in general: Formazan colour is commonly taken as a measure of viable cells.
The test system of data set [10] is Escherichia coli. As to the kind of experiment: Inhibition of Escherichia coli MurE assessed as residual activity at 500 uM after 30 mins by HPLC analysis. Summed up: as §1
Data set [11] has as its system Staphylococcus aureus. Put plainly: Inhibition of Staphylococcus aureus MurE assessed as residual activity at 500 uM after 30 mins by HPLC analysis.

≈ marks a conversion by molar mass, not a printed value. Calls of active or inactive are those of the source. No cut-off for these calls is given here.

What is called MIC is the lowest concentration that inhibits growth of the organism. Low values mean inhibition by little substance, high ones a need for much substance. As a reminder, the IC50 is the concentration needed to halve the response being measured. Low readings indicate inhibition by little substance, high ones a need for much substance. For `O=C(O)CC[C@@H](NC(=O)c1cccc(NCc2ccc(/C=C3\SC(=O)NC3=O)cc2)c1)C(=O)O`, the MIC in the data set with Pseudomonas aeruginosa, with Staphylococcus aureus [2], against Escherichia coli [3], in the data set on Enterococcus faecalis and against Staphylococcus aureus [6] was greater than 128 µg/mL throughout. In the data set on Escherichia coli [1], the Activity came out at 51%. For the same compound, the IC50 in data set [4] is 36 µM; in [5], 200 µM; in data set [7], 100 µM; in data set [8] it was greater than 200 µM. In the data set with Staphylococcus aureus [9], the inhibition entry was “inactive”.

For `O=C(O)CC[C@@H](NC(=O)c1cccc(NCc2ccc(/C=C3\SC(=S)NC3=O)cc2)c1)C(=O)O`, the MIC against Pseudomonas aeruginosa is greater than 128 µg/mL; against Staphylococcus aureus [2] it was 8 µg/mL (≈ 16 µM); with Escherichia coli [3] it was greater than 128 µg/mL; with Enterococcus faecalis it was 64 µg/mL (≈ 128 µM); in the data set with Staphylococcus aureus [6] it was 8 µg/mL (≈ 16 µM). Besides, the Activity result in the data set with HepG2 was “Non-toxic”. The IC50 in data set [4] came out at 8.2 µM; in [5] it was 180 µM; in data set [7], 6.4 µM; in data set [8], 17 µM.

As for `O=C(O)CC[C@@H](NC(=O)c1cccc(CNc2ccc(/C=C3\SC(=O)NC3=O)cc2)c1)C(=O)O`, the Activity with Escherichia coli [10] and in the data set on Staphylococcus aureus [11] was 64% each time. Inhibition in [4] was half-maximal at 35 µM (IC50).

The values are drawn from ChEMBL document CHEMBL2150983, “Dual Inhibitor of MurD and MurE Ligases from Escherichia coli and Staphylococcus aureus” (ACS Med Chem Lett, 2012).
